Experimental data from ChEMBL document CHEMBL4342471, “Discovery of Thieno[2,3-d]pyrimidine-Based Hydroxamic Acid Derivatives as Bromodomain-Containing Protein 4/Histone Deacetylase Dual Inhibitors Induce Autophagic Cell Death in Colorectal Carcinoma Cells” (J Med Chem, 2020).
Activity calls are given as the source filed them. The rule behind the calls is not given here.

Columns and labels:
HCT-116 [1] = experiment: Effect on histone H3 expression level in human HCT116 cells at 0.2 to 0.5 uM measured after 24 hrs by Western blot analysis; assay type: functional, cell-based
Homo sapiens [2] = species on record: Homo sapiens; experiment: Inhibition of BRD4/HDAC in human HCT116 cells assessed as increase in LIF mRNA level at 0.5 uM after 24 hrs by RT-PCR analysis; assay type: cell-based
How it was run: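 HCT-116 cells incubated 24 h with test agent (0.5 µM, 2.0 µM or 10 µM depending on compound); IL6, OSM, LIF and CTF1 mRNA levels then quantified.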

HCT-116 [3] = experiment: Induction of apoptosis in human HCT116 cells assessed as early apoptotic cells at 0.5 uM by Annexin-V FITC/propidium iodide staining-based flow cytometry (reference value: 2.8 %); assay type: functional
HCT-116 [4] = experiment: Induction of apoptosis in human HCT116 cells assessed as viable cells at 0.5 uM by Annexin-V FITC/propidium iodide staining-based flow cytometry (reference value: 93.4 %); assay type: functional; conditions: read-out: Activity
[5] = Toxicity in BALB/cAnNCrl mouse xenografted with human HCT116 cells assessed as effect on kidney morphological changes at 15 to 30 mg/kg, po administered on day 1 to day 19 measured on day 19 by hematoxylin and eosin staining based assay; assay type: organism-based; conditions: in vivo
How it was run: (§1)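 HCT-116 xenograft mice dosed orally at 15 or 30 mg/kg for 19 days, saline as vehicle control; body weights tracked, and main organs sectioned and H&E-stained at study end.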

[6] = target: Bromodomain-containing protein 2 (Homo sapiens, UniProt P25440); experiment: Inhibition of human recombinant His-tagged BRD2 BD2 domain expressed in Escherichia coli BL21(DE3)-R3-pRARE2 cells by AlphaScreen assay
Sequence of Bromodomain-containing protein 2 (P25440 whole entry, the tested form may be a part): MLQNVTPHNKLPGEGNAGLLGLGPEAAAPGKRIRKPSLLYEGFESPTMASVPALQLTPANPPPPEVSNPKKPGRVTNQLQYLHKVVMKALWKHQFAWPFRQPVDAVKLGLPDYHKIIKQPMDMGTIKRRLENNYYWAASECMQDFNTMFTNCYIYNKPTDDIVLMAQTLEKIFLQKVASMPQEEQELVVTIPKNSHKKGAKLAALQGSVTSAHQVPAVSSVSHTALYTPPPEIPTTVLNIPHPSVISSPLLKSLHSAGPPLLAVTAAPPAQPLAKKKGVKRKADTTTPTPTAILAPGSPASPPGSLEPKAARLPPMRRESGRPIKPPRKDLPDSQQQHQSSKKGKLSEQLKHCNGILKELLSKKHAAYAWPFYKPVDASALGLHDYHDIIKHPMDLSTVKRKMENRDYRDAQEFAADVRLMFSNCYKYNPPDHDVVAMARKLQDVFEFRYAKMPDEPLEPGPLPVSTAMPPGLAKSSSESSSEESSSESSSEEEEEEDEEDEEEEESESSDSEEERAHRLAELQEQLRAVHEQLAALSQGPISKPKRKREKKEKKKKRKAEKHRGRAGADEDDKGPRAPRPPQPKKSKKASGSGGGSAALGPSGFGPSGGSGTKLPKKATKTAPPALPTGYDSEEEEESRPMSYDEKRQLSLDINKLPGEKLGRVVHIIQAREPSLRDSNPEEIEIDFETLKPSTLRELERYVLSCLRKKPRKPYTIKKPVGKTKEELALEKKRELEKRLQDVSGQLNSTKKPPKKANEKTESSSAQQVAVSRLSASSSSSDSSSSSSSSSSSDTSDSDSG

NCM460 = experiment: Cytotoxicity against human NCM460 cells; assay type: cell-based
How it was run: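 Antiproliferative IC50 values were measured by MTT assay across a panel of colorectal carcinoma cell lines and normal colorectal epithelial cells.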

[7] = target: T1, Bromodomain-containing protein 4 (Homo sapiens, UniProt O60885); experiment: Inhibition of BRD4 in human HCT116 cells transfected with ATG5 siRNA assessed as induction of autophagy by measuring LC3 cleavage at 0.5 uM by Western blot analysis; assay type: cell-based
How it was run: (§2)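 HCT-116 cells first transfected with ATG5 siRNA or scramble siRNA; after silencing, exposed to 0.5 µM test agent or normal saline, then ATG5, AMPKα, p-AMPKα, p62 and LC3 protein assessed by western blot.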

[8] = AUC (0 to infinity) in Sprague-Dawley rat at 30 mg/kg, po measured up to 1440 mins by UPLC-QTOF/MS analysis; assay type: ADME, organism-based; parameters: dose 30 mg/kg, route oral, time infinity; conditions: in vivo
HCT-116 [9] = experiment: Antitumor activity against human HCT116 cells xenografted in BALB/cAnNCrl mouse assessed as increase in TUNEL positive apoptotic nuclei in tumor tissue at 15 to 30 mg/kg, po administered on day 1 to day 19 measured on day 19 by TUNEL assay; assay type: functional, organism-based
How it was run: (§3)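 HCT-116 xenograft mice were dosed orally at 15 or 30 mg/kg, or 30 mg/kg for reference agents, for 19 days, with vehicle or saline controls. Tumor sections were stained for Ki-67, c-Myc, Ac-H3, BRD4, LC3-II, LIFR and p-STAT3 by immunohistochemistry, and TUNEL staining was used as the apoptosis marker.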

[10] = Half life in Sprague-Dawley rat at 30 mg/kg, po measured up to 1440 mins by UPLC-QTOF/MS analysis; assay type: ADME, organism-based; conditions: in vivo
[11] = target: T1, Bromodomain-containing protein 4; experiment: Inhibition of BRD4 in human HCT116 cells transfected with ATG5 siRNA assessed as induction of autophagy by measuring p62 degradation at 0.5 uM by Western blot analysis; assay type: cell-based; how it was run: as §2
HCT-116 [12] = experiment: Antitumor activity against human HCT116 cells xenografted in orally dosed BALB/cAnNCrl mouse assessed as reduction in tumor volume administered on day 1 to day 19 relative to control; assay type: functional, organism-based
How it was run: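 HCT-116 xenografts in mice were given the test agent orally at 15 or 30 mg/kg, with a saline control group, over 19 days. Tumor volume was followed during treatment and tumors were weighed at the end. Body weight was monitored. Inhibition is expressed as treatment-to-control (T/C) ratio.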

[13] = target: T1, Bromodomain-containing protein 4; experiment: Inhibition of BRD4 in human HCT116 cells assessed as induction of autophagy by measuring decrease in p62 expression at 0.2 to 0.5 uM measured after 24 hrs by Western blot analysis; assay type: cell-based
[14] = Toxicity in BALB/cAnNCrl mouse xenografted with human HCT116 cells assessed as effect on lung morphological changes at 15 to 30 mg/kg, po administered on day 1 to day 19 measured on day 19 by hematoxylin and eosin staining based assay; assay type: organism-based; conditions: in vivo; how it was run: as §1
HCT-116 [15] = experiment: Induction of cell cycle arrest in human HCT116 cells assessed as cell accumulation at sub-G1 phase at 0.2 to 0.5 uM by flow cytometry; assay type: functional, cell-based
How it was run: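 HCT-116 cells treated at 0.2 or 0.5 μM were analysed for cell cycle by flow cytometry, with the sub-G1 population scored.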

HCT-116 [16] = experiment: Antiproliferative activity against human HCT116 cells assessed as reduction in cell viability measured after 24 to 48 hrs by MTT assay; assay type: functional, cell-based
Histone deacetylase 3 = Histone deacetylase 3 (Homo sapiens, UniProt O15379); experiment: Inhibition of HDAC3 (unknown origin) using biotinylated histone H3 KAc peptide (1 to 21 residues) as substrate by HTRF assay
Sequence of Histone deacetylase 3 (O15379 whole entry, the tested form may be a part): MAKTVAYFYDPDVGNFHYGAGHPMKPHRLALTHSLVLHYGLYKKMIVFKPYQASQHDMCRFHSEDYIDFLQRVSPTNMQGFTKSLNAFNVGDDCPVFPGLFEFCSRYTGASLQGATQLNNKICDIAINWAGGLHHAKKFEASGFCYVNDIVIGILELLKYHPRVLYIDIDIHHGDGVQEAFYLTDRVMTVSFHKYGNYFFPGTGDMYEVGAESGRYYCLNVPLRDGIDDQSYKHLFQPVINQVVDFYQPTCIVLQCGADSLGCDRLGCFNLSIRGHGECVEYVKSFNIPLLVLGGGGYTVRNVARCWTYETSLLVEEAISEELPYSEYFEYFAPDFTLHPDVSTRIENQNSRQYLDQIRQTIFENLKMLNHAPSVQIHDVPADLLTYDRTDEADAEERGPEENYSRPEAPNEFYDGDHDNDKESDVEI

[17] = Toxicity in BALB/cAnNCrl mouse xenografted with human HCT116 cells assessed as effect on body weight at 15 to 30 mg/kg, po administered on day 1 to day 19 […]; assay type: organism-based; conditions: in vivo; how it was run: as §1
Mus musculus [18] = experiment: Increase in phosphorylated STAT3 expression in tumor tissue of BALB/cAnNCrl mouse xenografted with human HCT116 cells at 15 to 30 mg/kg, po administered on day 1 to day 19 measured on day 19 by immunohistochemical analysis; assay type: functional, organism-based; how it was run: as §3
HCT-116 [19] = experiment: Decrease in BRD4 expression in human HCT116 cells at 0.2 to 0.5 uM incubated for 24 hrs by western blot analysis; assay type: functional, cell-based
Mus musculus [20] = experiment: Induction of autophagy in BALB/cAnNCrl mouse xenografted with human HCT116 cells assessed as increase in LC3-II level in tumor tissue at 15 to 30 mg/kg, po administered on day 1 to day 19 measured on day 19 by immunohistochemical analysis; assay type: functional, organism-based; how it was run: as §3
Histone deacetylase 2 = Histone deacetylase 2 (Homo sapiens, UniProt Q92769)
Sequence of Histone deacetylase 2 (Q92769 whole entry, the tested form may be a part): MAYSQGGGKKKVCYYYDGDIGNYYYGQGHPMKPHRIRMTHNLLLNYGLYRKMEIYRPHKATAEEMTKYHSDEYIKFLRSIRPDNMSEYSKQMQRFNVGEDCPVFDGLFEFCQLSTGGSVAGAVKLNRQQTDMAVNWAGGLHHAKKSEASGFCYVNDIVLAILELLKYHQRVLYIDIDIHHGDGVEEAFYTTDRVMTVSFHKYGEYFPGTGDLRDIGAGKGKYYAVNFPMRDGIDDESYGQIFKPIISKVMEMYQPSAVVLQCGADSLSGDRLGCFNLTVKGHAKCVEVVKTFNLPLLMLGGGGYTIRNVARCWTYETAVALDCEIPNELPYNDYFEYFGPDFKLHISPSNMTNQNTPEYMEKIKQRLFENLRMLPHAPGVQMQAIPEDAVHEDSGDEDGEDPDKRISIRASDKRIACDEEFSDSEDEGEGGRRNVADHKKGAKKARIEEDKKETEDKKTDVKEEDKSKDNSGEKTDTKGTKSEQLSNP

[21] = target: Polyamine deacetylase HDAC10 (Homo sapiens, UniProt Q969S8); experiment: Inhibition of HDAC10 (unknown origin) using biotinylated histone H3 KAc peptide (1 to 21 residues) as substrate by HTRF assay
Sequence of Polyamine deacetylase HDAC10 (Q969S8 whole entry, the tested form may be a part): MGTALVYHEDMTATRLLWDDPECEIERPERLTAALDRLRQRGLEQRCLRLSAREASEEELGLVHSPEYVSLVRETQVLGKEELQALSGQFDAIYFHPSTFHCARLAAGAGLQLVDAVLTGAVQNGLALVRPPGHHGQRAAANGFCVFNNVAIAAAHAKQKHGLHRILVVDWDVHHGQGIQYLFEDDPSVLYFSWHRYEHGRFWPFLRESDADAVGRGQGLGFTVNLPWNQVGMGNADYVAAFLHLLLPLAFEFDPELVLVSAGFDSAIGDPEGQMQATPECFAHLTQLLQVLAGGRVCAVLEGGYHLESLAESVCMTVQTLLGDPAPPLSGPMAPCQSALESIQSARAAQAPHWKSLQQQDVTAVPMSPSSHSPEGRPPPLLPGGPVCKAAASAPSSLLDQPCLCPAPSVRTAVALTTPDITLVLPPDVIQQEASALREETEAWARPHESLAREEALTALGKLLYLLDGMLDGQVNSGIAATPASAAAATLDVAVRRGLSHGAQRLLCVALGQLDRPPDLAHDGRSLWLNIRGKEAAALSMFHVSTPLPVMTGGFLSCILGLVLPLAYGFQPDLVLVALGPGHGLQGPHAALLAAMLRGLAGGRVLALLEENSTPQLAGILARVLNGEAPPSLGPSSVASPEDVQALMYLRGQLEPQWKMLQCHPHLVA

DLD-1 = experiment: Antiproliferative activity against human DLD1 cells assessed as reduction in cell viability measured after 24 to 48 hrs by MTT assay; assay type: functional, cell-based
Homo sapiens [22] = species on record: Homo sapiens; experiment: Inhibition of BRD4/HDAC in human HCT116 cells assessed as increase in PARP cleavage at 0.2 to 0.5 uM measured after 24 hrs by Western blot analysis; assay type: cell-based

Question: What does the source list for Cc1cc(-c2nc3sc4c(c3c(=O)[nH]2)CCN(C)C4)cc(C)c1OCCCCCC(=O)NO?
Answer: Activity (HCT-116 [1]): inactive; inhibition (Homo sapiens [2]): Active; Activity (HCT-116 [3]): 9.54%; viability at 0.5 µM (HCT-116 [4]): 44.9%; Activity [5]: Non-Toxic; IC50 [6]: > 20000 nM; Activity (NCM460): Non-Toxic; inhibition [7]: inactive; AUC(0-inf) [8]: 63300 ng·h/mL; Activity (HCT-116 [9]): Active; half-life [10]: 4.8 h; inhibition [11]: inactive; Activity (HCT-116 [12]): Dose-dependent effect; inhibition [13]: Active; Activity [14]: Non-Toxic; Activity (HCT-116 [15]): Active; IC50 (HCT-116 [16]): 450 nM; IC50 (Histone deacetylase 3): 75 nM; Activity [17]: Non-Toxic; Activity (Mus musculus [18]): inactive; inhibition (HCT-116 [19]): Active; Activity (Mus musculus [20]): Active; IC50 (Histone deacetylase 2): 58 nM; IC50 [21]: 923 nM; IC50 (DLD-1): 2110 nM; inhibition (Homo sapiens [22]): Active
